Reference: PMC12316622 (EJNMMI Research, 2025)
Counter-ions that a name gives are not always drawn.

Tests used:
PC-3 cells = experiment: IC50 determination, SRB cell density assay, PC-3; format: cell-based; settings: Homo sapiens
Procedure, shortened: (§1)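 Cells were seeded in 96-well plates (PC-3 at 3 × 10³, T47D at 5 × 10³) and left overnight. They were exposed 72 h at 37 °C to increasing test compound concentrations with DMSO vehicle, washed, then regrown 48 h in fresh medium. Readout was by SRB: TCA fixation overnight, 0.5% SRB for 20 min, acetic acid washes, dye dissolved in 10 mM Tris, OD at 560 nm. Density was taken relative to untreated cells (100%). Runs were in triplicate, and IC50 came from a four-parameter nonlinear fit.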

T47D cells [1] = experiment: IC50 determination, SRB cell density assay, T47D; format: cell-based; settings: Homo sapiens
Procedure, shortened: as §1

[2] = system: GRPR mRNA in PC-3 xenografts; experiment: Ex-vivo GRPR mRNA expression in PC-3 xenografts; parameters: species or system NMRI-Foxn1 nu/nu mice; settings: PC-3 xenografts after third cycle of DTX 5 mg/kg; RT-qPCR
Procedure, shortened: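 PC-3 xenografts came from male nude mice given taxane 5 mg/kg or placebo (polysorbate-80 1:1 in 5% glucose) weekly for 3 weeks, N = 4. After the final SPECT/CT scan, each tumor was halved. One half was processed for GRPR mRNA by RT-qPCR and compared with placebo.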

[3] = system: GRPR mRNA in T47D xenografts; experiment: Ex-vivo GRPR mRNA expression in T47D xenografts; parameters: species or system NMRI-Foxn1 nu/nu mice; settings: T47D tumors from DXR-treated animals (5 mg/kg, 2 cycles); RT-qPCR
Procedure, shortened: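 T47D xenografts came from estradiol-supplemented female nude mice given anthracycline 5 mg/kg or placebo weekly for 2 weeks. After the last SPECT/CT scan, each tumor was halved. One half was used for GRPR mRNA by RT-qPCR against placebo.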

T47D cells [4] = experiment: Sensitivity to GRPR-mediated radionuclide therapy, T47D; format: cell-based, human; settings: 50 MBq, 1 h, SRB after 6 days
Procedure, shortened: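 T47D cells were pretreated 72 h with anthracycline or vehicle (0.4% DMSO), then regrown 24 h. Next, 3 × 10⁶ cells were seeded in T25 flasks and the following day exposed 1 h at 37 °C to 50 MBq/ml ¹⁷⁷Lu-labelled GRPR tracer, [¹⁷⁷Lu]Lu-DTPA (specificity control) or medium. Cells were scraped and re-seeded at 4 × 10³ per well, grown 6 days, then read by SRB. Density was taken versus medium-treated cells within each pretreatment group, from three independent experiments in triplicate.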

Structure (SMILES): CC(=O)O[C@@]12CO[C@@H]1C[C@H](O)[C@@]1(C)C(=O)[C@H](O)C3=C(C)[C@@H](OC(=O)[C@H](O)[C@@H](NC(=O)OC(C)(C)C)c4ccccc4)C[C@@](O)([C@@H](OC(=O)c4ccccc4)[C@H]21)C3(C)C [DTX, anhydrous docetaxel]
- IC50 (PC-3 cells): 14.1 ± 3.72 nM
- IC50 (T47D cells [1]): 0.94 ± 0.39 nM
- GRPR mRNA levels in xenografts versus placebo [2]: similar

Structure (SMILES): COc1cccc2c1C(=O)c1c(O)c3c(c(O)c1C2=O)C[C@@](O)(C(=O)CO)C[C@@H]3O[C@H]1C[C@H](N)[C@H](O)[C@H](C)O1 [DXR, doxorubicin hydrochloride]
- IC50 (T47D cells [1]): 22.3 ± 7.04 nM
- GRPR mRNA expression in xenografts versus placebo [3]: increased GRPR mRNA expression

Structure (SMILES): O=C([O-])CN(CCN(CC(=O)[O-])CC(=O)[O-])CCN(CC(=O)[O-])CC(=O)[O-].[177Lu+3] [[^177Lu]Lu-DTPA]
- Cell density relative to medium-treated cells (T47D cells [4]; DXR-pretreated T47D cells): slightly higher compared to the other conditions
- Cell density relative to medium-treated cells (T47D cells [4]; vehicle and DXR pretreated T47D cells): no effect was observed
